Source: PubChem
These entries were drawn from the full list.
Apaf-1 act = human Apaf-1 activation; Apaf-1 apoptosome caspase-3 activation, DEVD-Rh110 fluorescence; hits give low values; activity change, negative = activation, % at 20 µM; 330,000 tested, 0.31% active; O14727;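 active = activity change at or below -40% at 20 µM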
Target sequence (O14727 whole entry, looked up): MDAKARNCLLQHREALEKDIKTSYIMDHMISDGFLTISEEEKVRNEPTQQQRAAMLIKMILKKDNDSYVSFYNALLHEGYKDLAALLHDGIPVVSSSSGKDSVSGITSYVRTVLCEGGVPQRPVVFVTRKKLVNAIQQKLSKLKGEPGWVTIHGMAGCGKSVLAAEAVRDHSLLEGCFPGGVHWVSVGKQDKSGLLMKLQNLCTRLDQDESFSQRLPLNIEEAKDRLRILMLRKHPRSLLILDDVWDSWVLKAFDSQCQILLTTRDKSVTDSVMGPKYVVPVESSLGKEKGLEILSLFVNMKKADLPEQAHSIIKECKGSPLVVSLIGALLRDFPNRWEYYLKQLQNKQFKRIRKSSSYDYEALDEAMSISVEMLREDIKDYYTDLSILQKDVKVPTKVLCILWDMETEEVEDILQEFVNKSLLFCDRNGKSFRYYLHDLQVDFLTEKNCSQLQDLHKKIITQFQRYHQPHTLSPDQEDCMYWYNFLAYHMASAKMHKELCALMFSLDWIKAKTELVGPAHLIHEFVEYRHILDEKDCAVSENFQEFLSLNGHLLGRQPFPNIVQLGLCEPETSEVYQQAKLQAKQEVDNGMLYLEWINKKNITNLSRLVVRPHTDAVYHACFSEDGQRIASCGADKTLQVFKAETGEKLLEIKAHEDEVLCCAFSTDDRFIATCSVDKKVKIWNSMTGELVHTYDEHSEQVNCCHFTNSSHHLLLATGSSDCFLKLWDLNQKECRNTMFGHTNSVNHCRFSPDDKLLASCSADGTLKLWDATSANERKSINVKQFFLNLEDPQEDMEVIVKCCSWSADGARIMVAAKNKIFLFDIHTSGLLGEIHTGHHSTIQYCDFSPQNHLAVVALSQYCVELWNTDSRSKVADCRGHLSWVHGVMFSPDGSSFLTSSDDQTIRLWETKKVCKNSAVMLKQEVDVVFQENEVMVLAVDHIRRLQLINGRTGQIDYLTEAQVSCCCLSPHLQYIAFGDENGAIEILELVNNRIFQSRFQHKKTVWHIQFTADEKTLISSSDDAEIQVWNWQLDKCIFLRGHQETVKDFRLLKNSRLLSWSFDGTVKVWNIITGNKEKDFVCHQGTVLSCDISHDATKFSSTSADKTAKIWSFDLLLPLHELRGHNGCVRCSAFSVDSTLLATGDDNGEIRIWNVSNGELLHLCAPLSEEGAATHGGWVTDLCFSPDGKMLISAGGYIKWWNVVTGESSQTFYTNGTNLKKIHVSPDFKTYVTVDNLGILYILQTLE
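Material: reconstituted apoptosome of Apaf-1, cytochrome c, caspase-9, procaspase-3; times: 30 min preincubation, 50 min reaction, room temperature; measured by: fluorescence, 540 nm emission, 480 nm excitation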
Rh110 interf act = Rh110 signal interference in Apaf-1 activator counter-screen; shares compounds with Apaf-1 act; fluorescence interference (activity change), % at 20 µM, hits read low; 980 tested, under 10 active; Rh110 fluorescence interference, quenched caspase reaction, Ex480/Em540; AID 504616;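 active = mean activity change at or below -40% when tested at 20 µM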
Apaf-1 act conf = confirmation of human Apaf-1 activators; reconstituted apoptosome caspase-3 activity, DEVD-Rh110 fluorescence; hits give low values; AID 504617; 980 tested, 5% active; shares compounds with Apaf-1 act; activity change, negative = activation, % at 20 µM;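 active = mean activity change at or below -40%, meaning activation of 40% or more, at 20 µM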
Active calls of the source: *; . = no result given.

SMILES	Apaf-1 act	Rh110 interf act	Apaf-1 act conf
O=C(/C=C/Nc1ccc(F)c(F)c1)c1ccc(Br)cc1	-103*	4	15
CN1C[C@H](C(=O)N[C@]2(C)O[C@@]3(O)[C@@H]4CCCN4C(=O)[C@H](Cc4ccccc4)N3C2=O)CC2c3cccc4[nH]cc(c34)C[C@H]21 (stereo partly drawn)	10	.	.
CC1(C)CC2CC(C)(CN2C(=O)c2cccs2)C1 (stereo not drawn)	-95*	6	13
OC(c1ccccc1)c1cccnc1 (stereo not drawn)	-54*	-7	9
C#CCOCCOCCOCCNc1nc(N2CCN(C(=O)CCCCCCCCCCNC(=O)[C@@H](CCC(=O)O)n3cc(CCCCCN)nn3)CC2)nc(N2CCN(C(=O)CCCCCCCCCCNC(=O)[C@H](CCCCN)n3cc(C[C@@H](C)CC)nn3)CC2)n1	72	.	.
CCN1/C(=C/C(C)=C/c2sc3ccccc3[n+]2CC)Sc2ccccc21	53	.	.
COc1ccc(C(=O)/C=C/N(C)C)cc1OC	-107*	3	8
CC(C)(C)OC(=O)NCCCCCNC(=O)c1nc[nH]c1C(=O)NCCCCCNC(=O)OC(C)(C)C	-50*	8	-2
COc1cccc(OC)c1-c1nn2c(-c3cc(-c4ccccc4)n[nH]3)nnc2s1	53	.	.
CCn1c(SCC(=O)c2ccc(F)cc2)nnc1-c1ccoc1C	-223*	-3	9
CC(=O)c1ccc(NC(=O)c2cnsn2)cc1	-410*	5	12
CC(NC(=O)C1CCN(C(=O)c2cccs2)CC1)c1ccc(S(N)(=O)=O)cc1 (stereo not drawn)	62	.	.
CC(C)N(C(=O)[C@H]1C[C@H](CC(=O)NCCCN(C)C)C(=O)N2CCc3c([nH]c4cc(-c5ccco5)ccc34)[C@]12C)C(C)C	52	.	.
COc1ccc(N=CC2=C(Nc3ccc(OC)cc3)c3c(C)nn(-c4ccccn4)c3CC2)cc1	93	.	.
Cc1oc2c(c1C(=O)c1ccccc1)C(=O)C(=O)c1ccccc1-2	91	.	.
CC1CC(C)CN(CCCNC(=O)CN2C(=O)c3cccnc3Oc3ccc(Cl)cc32)C1 (stereo not drawn)	-148*	-1	9
CC(=O)c1cccc(NC(=S)Nc2cccc3ccccc23)c1	81	.	.
CN(CC(=O)Nc1ccc(Cl)c(Cl)c1)C(=O)C12CC3CC(CC(C3)C1)C2	-86*	-4	20
CCOC(=O)C1=C(COCCN)NC(C)=C(C(=O)OC)C1c1ccccc1Cl (stereo not drawn)	40	.	.
O=C(c1ccc2nc(-c3ccco3)c(-c3ccco3)nc2c1)N1CCN(c2ncccn2)CC1	57	.	.
O=C(Nc1ccccc1)N1CCC(C(=O)N2CCN(S(=O)(=O)c3cccc(F)c3)CC2)CC1	-51*	9	9
Oc1cc(NCCc2cccnc2)cc2cccnc12	56	.	.
CCCCCCNC(=O)N[C@@H](C(=O)NCCC[C@H]1CN2C(=NC[C@@H]2Cc2ccccc2)N1CCc1cccc(OC)c1)C(C)C	54	.	.
COc1ccc2cc1Oc1ccc(cc1)CC1c3c(cc(OC)c4c3Oc3cc5c(cc3O4)CCNC5C2)CCN1C (stereo not drawn)	41	.	.
CS(=O)(=O)c1nc(-c2ccc(Br)cc2)cc(-c2ccccc2)c1C#N	47	.	.
SMILES	Apaf-1 act	Rh110 interf act	Apaf-1 act conf
O=c1[nH]c(=O)c2nc3c4ccccc4c4ccccc4c3nc2[nH]1	-43*	6	-19
COc1ccc(N2CCN(C(c3cc(OC)ccc3OC)c3nnnn3Cc3ccco3)CC2)cc1 (stereo not drawn)	-258*	7	13
CCOc1cc(CNc2ccc(N3CCCCC3)cc2)cc(Br)c1OCC(=O)NC(C)(C)C	44	.	.
CC(OC(=O)c1ccc(-n2cnnn2)cc1)C(=O)Nc1ccccc1F (stereo not drawn)	-229*	11	13
O=C(CCCCCn1c(=O)[nH]c2ccsc2c1=O)N1CCN(C2CCCCC2)CC1	-387*	0	2
CCCCCc1ccc(OCCCC[n+]2ccc(C)cc2)c(CCCCC)c1	56	.	.
CC(Oc1ccc2c(-c3ccccc3)cc(=O)oc2c1)C(=O)NCC1CCC(C(=O)O)CC1 (stereo not drawn)	-1	.	.
COc1cc(Cl)c(NC2=CC(=O)C(=O)c3ccccc32)c(OC)c1	92	.	.
OCCCCNc1cccc2ccccc12	81	.	.
COc1cccc(CNc2cccc3cccnc23)c1O	71	.	.
O=C(Nc1ccc2nc(-c3ccco3)c(-c3ccco3)nc2c1)NC1CC1	47	.	.
CCN1C(=NCCc2ccccn2)N[C@@H](c2cccc(C(F)(F)F)c2)C(C(=O)OC)=C1C	-114*	13	9
N#Cc1ccc(C23CC4(C2)[C@H](CN(CC2CCCCC2)[C@@H]4c2ccccc2)C3c2ccc(C(F)(F)F)cc2)cc1 (stereo partly drawn)	42	.	.
C[C@@H]1CCCCCCCCC(=O)OCCN[C@H](C)CCCCCCCCC(=O)OCCN[C@H](C)CCCCCCCCC(=O)OCCN1	68	.	.
O=c1[nH]c(Nc2ccccc2)cc2cc(Br)ccc12	98	.	.
CCOC(=O)c1c(-c2ccc(OC)cc2)oc2cc(Br)c(O)cc12	-62*	-1	-28
O=[N+]([O-])c1ccc(C=Nc2cccc3ccccc23)s1	68	.	.
COc1ccc([C@@H]2CC=C(C(=O)O)[C@H](c3cccc(Cl)c3)N2S(=O)(=O)c2ccc(Cl)cc2)cc1	-73*	-3	19
COc1cccc(-c2cc(C(=O)N3CCN(c4ccc(F)cc4)CC3)no2)c1	-69*	-1	16
O=C(c1ccc(S(=O)(=O)N2CCCC2)cc1)N(c1ccccc1)C1C=CS(=O)(=O)C1 (stereo not drawn)	-56*	5	10
CCOC(=O)c1cc(-c2ccc(/C=C3/C(=O)N(c4ccc(C(=O)O)cc4)N=C3C)o2)ccc1Cl	50	.	.
CN1CCc2nc(SCc3ccc(Cl)cc3)c(C#N)c(-c3cccs3)c2C1	83	.	.
CN1CCC[C@H]1c1cccnc1	-2	.	.
CCN1CCN(c2ccc(S(=O)(=O)N3CCCCC3)cc2NC(=O)/C=C/c2cc(OC)ccc2OC)CC1	46	.	.
CN(C)CCCNC(=O)C[C@H]1C[C@H](C(=O)N2CCOCC2)[C@@]2(CCC3CCCC3)c3[nH]c4cc(-c5ccco5)ccc4c3CCN2C1=O	67	.	.
SMILES	Apaf-1 act	Rh110 interf act	Apaf-1 act conf
Cc1cccc(C)c1NC(=O)c1sc(Cl)nc1C	-201*	10	11
COC(=O)CCC(=O)OC1(C)C(=O)C2=CN(CCc3ccccn3)C(c3ccc(OC)cc3)=CC2=C(Br)C1=O (stereo not drawn)	73	.	.
CCN(Cc1ccncc1)C(=O)c1ccc(Br)o1	-613*	-1	8
O=C(c1cccc(S(=O)(=O)N2CCN(c3ccc(F)cc3)CC2)c1)N1CCCCCCC1	42	.	.
Cc1ccccc1NC(=O)NC1CCCCCCC1	-63*	4	6
Cc1ccc(NC2=C(N3CCOCC3)C(=O)c3ccccc3C2=O)cc1	59	.	.
Cc1[nH]n(-c2ccccc2)c(=O)c1C(c1ccc(O)c([N+](=O)[O-])c1)c1c(C)[nH]n(-c2ccccc2)c1=O	87	.	.
OCCN1CCN(CCCN2c3ccccc3Sc3ccc(C(F)(F)F)cc32)CC1	48	.	.
COC(=O)CCC(=O)OC1(C)C(=O)C2=CN(CCN3CCOCC3)C(c3ccc(OC)cc3)=CC2=C(Br)C1=O (stereo not drawn)	86	.	.
C#CCOCCOCCOCCNc1nc(N2CCN(C(=O)CCCCCCCCCCNC(=O)[C@H]([C@@H](C)CC)n3cc(CCCCN=C(N)N)nn3)CC2)nc(N2CCN(C(=O)CCCCCCCCCCNC(=O)[C@H](CCCCN)n3cc(C)nn3)CC2)n1	73	.	.
CCOC(=O)C(C(=O)OCC)c1cc(Br)c2noc3c2c1C(=O)c1ccccc1-3	89	.	.
